Our source for the solubility and Ki values is ChEMBL document CHEMBL1127779, “Stereospecific synthesis of peptidyl alpha-keto amides as inhibitors of calpain” (J Med Chem, 1994).

Values after ≈ are worked out from the molar mass of the structure shown. Non-standard residues stand in square brackets, D forms with d. Residues, ends and D or L forms follow the SMILES beside them. ξ: configuration not given here. *: point of attachment. Cbz = O=C(OCc1ccccc1)*; ξNva = CCCC(N)C(=O)O

Series [1] can be described thus: Tested for solubility of the compound. It counts as ADME. The settings on record: read-out: S. An outline of the steps:
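The DMA stock was diluted in 0.9% saline to 3% DMA (inhibitor ≤0.9 mg/mL) and brought to pH 2.75 with 0.1 N HCl. It was sonicated 5 min, held 15 min at room temperature and centrifuged 5 min at 16500g. Supernatant concentration came from C4 reverse-phase HPLC (60 °C, 210 nm) peak area, calibrated against standards in acetonitrile.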

Series [2] concerns the target T1, Calpain-2 catalytic subunit (Bos taurus, UniProt Q27971).
T1 sequence (Q27971 whole entry): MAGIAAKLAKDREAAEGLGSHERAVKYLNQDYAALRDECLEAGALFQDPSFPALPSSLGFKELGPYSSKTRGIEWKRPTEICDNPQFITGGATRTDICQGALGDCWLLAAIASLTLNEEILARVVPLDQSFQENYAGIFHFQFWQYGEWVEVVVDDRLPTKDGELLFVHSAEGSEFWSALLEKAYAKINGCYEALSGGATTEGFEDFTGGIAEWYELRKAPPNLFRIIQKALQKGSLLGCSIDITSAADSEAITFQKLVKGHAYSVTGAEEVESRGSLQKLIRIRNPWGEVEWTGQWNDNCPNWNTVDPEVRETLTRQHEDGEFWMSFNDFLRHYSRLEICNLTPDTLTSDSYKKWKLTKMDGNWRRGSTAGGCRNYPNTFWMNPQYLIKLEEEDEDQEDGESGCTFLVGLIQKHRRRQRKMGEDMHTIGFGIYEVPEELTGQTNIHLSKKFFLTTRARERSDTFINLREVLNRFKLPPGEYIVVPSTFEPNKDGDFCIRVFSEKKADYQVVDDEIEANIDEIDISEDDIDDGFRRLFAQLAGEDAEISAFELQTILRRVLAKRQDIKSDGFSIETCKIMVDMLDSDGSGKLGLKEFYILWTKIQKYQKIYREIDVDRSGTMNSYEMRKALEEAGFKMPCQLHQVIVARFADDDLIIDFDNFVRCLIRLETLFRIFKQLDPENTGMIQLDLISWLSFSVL
Briefly: Tested for inhibitory activity on bovine calpain 2 from heart.

For `CCS(=O)(=O)CCNC(=O)C(=O)[C@@H](Cc1ccccc1)NC(=O)[C@H](CC(C)C)NC(=O)OCc1ccccc1`, the solubility in series [1] stood at 730 µg/mL (≈ 1300 µM).
On to `CCCC(NC(=O)[C@H](CC(C)C)NC(=O)OCc1ccccc1)C(=O)NCC` (stereo partly drawn) (Cbz-Leu-[ξNva]-NHEt), for which the Ki in series [2] came to 50 nM.
